# Source: ChEMBL document CHEMBL3875163, “Novel urea and bis-urea primaquine derivatives with hydroxyphenyl or halogenphenyl substituents: Synthesis and biological evaluation” (Eur J Med Chem, 2016)
# Experiments:
# [1] = Growth inhibition of mouse L1210 cells after 72 hrs by MTT assay; format: functional, cell-based; settings: L1210, 72 h
# [2] = Growth inhibition of human Molt4/C8 cells after 72 hrs by MTT assay; format: functional, cell-based; settings: MOLT-4, 72 h
# [3] = Growth inhibition of human CEM cells after 72 hrs by MTT assay; format: functional, cell-based; settings: CCRF-CEM
# [4] = Growth inhibition of human HeLa cells after 72 hrs by MTT assay; format: functional, cell-based
# [5] = Growth inhibition of human MIAPaCa2 cells after 72 hrs by MTT assay; format: functional, cell-based; settings: MIA PaCa-2, 72 h
# [6] = Growth inhibition of human NCI-H460 cells after 72 hrs by MTT assay; format: functional, cell-based; settings: NCI-H460, 72 h
# How it was run: (§1)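 Modified NCI DTP protocol: cells in DMEM with 10% FBS, 2 mM glutamine, antibiotics, 37 °C, 5% CO2; seeded 1 × 10^4 to 3 × 10^4 cells/ml on day 0, exposed to five 10-fold dilutions (10^-8 to 10^-4 M) for 72 h; solvent control. MTT read-out; quadruplicate points in three experiments; IC50 by linear regression of growth percentages bracketing 50%.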
# [7] = Growth inhibition of human SW620 cells after 72 hrs by MTT assay; format: functional, cell-based; settings: SW-620, 72 h; how it was run: as §1
# [8] = Growth inhibition of human MCF7 cells after 72 hrs by MTT assay; format: functional, cell-based; settings: MCF7, 72 h; how it was run: as §1
# [9] = Antioxidant activity assessed as DPPH radical scavenging activity at 100 uM after 20 mins relative to control; format: functional
# How it was run: (§2)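 Compound in DMSO added to DPPH in absolute ethanol, 0.1 mM final; absorbance at 517 nm after 20 and 60 min at room temperature. At least triplicate.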
# [10] = Antioxidant activity assessed as DPPH radical scavenging activity at 100 uM after 60 mins relative to control; format: functional; how it was run: as §2
# [11] = Antioxidant activity assessed as inhibition of AAPH-induced linoleic acid lipid peroxidation at 1 x 10^-4 M by UV-absorbance method relative to control; format: functional
# How it was run: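 Linoleic acid peroxidation: 16 mM sodium linoleate dispersion in 0.05 M phosphate buffer pH 7.4 at 37 °C under air, initiated by AAPH (40 mM solution); compound at 1 × 10^-4 M; oxidation followed at 234 nm. At least triplicate.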
# [12] = tested on: Glycine max; test: Inhibition of soybean LOX assessed as reduction in conversion of sodium linoleate to 13-hydroperoxylinoleic acid at 1 x 10^-4 M relative to control
# How it was run: (§3)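 Soybean lipoxygenase incubated at room temperature with sodium linoleate (0.1 mM) and test compound (DMSO stocks); formation of 13-hydroperoxylinoleic acid read at 234 nm. Single-point screening at 1 × 10^-4 M; IC50 from several concentrations. At least triplicate.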
# [13] = tested on: Staphylococcus aureus; test: Antibacterial activity against Staphylococcus aureus ATCC 6538 after 18 hrs by serial microdilution broth assay; format: functional; settings: ATCC 6538, 18 h
# How it was run: (§4)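 Broth microdilution MIC per EUCAST for aerobic bacteria in Mueller-Hinton broth, serial dilution 1000 to 0.78125 µg/ml from 10 mg/ml DMSO stocks. Inoculum from trypticase soy broth cultures (18 h, 37 °C), set to 0.5 McFarland in PBS pH 7.4, diluted 1:10. 18 h aerobic incubation at 35 °C in dark, then TTC 0.5 mg/ml for 3 h, HCl-isopropanol, A490. MIC = lowest concentration giving 50% inhibition versus untreated; duplicates.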
# [14] = tested on: Staphylococcus aureus; test: Antibacterial activity against methicillin sensitive Staphylococcus aureus ATCC 25923 after 18 hrs by serial microdilution broth assay; format: functional; settings: ATCC 25923, 18 h
# How it was run: (§5)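 EUCAST-based broth microdilution in Mueller-Hinton broth. Glycerol stock cultures grown in trypticase soy broth 18 h at 37 °C; inoculum in PBS pH 7.4 at 0.5 McFarland, diluted 1:10 in broth. Compounds from DMSO stocks, 1000 to 0.78125 µg/ml; 18 h aerobic, 35 °C, dark. TTC 0.5 mg/ml added, 3 h, then HCl/isopropanol, A490. MIC = lowest concentration giving 50% inhibition vs untreated; duplicates, averaged.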
# [15] = tested on: Staphylococcus aureus; test: Antibacterial activity against methicillin sensitive Staphylococcus aureus ATCC 25213 after 18 hrs by serial microdilution broth assay; format: functional; settings: ATCC 25213, 18 h; how it was run: as §4
# [16] = tested on: Staphylococcus aureus; test: Antibacterial activity against methicillin resistant Staphylococcus aureus MFBF 10682 after 18 hrs by serial microdilution broth assay; format: functional; settings: MFBF 10682, 18 h; how it was run: as §5
# [17] = tested on: Staphylococcus aureus; test: Antibacterial activity against methicillin resistant Staphylococcus aureus MFBF 10679 after 18 hrs by serial microdilution broth assay; format: functional; settings: MFBF 10679, 18 h; how it was run: as §5
# [18] = tested on: Enterococcus faecalis; test: Antibacterial activity against vancomycin susceptible Enterococcus faecalis ATCC 29212 after 18 hrs by serial microdilution broth assay; format: functional; settings: ATCC 29212, 18 h; how it was run: as §4
# [19] = tested on: Enterococcus faecalis; test: Antibacterial activity against vancomycin resistant Enterococcus faecalis MFBF 11419 after 18 hrs by serial microdilution broth assay; format: functional; settings: MFBF 11419, 18 h; how it was run: as §5
# [20] = tested on: Bacillus pumilus; test: Antibacterial activity against Bacillus pumilus NCTC 8241 after 18 hrs by serial microdilution broth assay; format: functional; settings: NCTC 8241, 18 h; how it was run: as §4
# [21] = tested on: Bacillus cereus; test: Antibacterial activity against Bacillus cereus ATCC 11778 after 18 hrs by serial microdilution broth assay; format: functional; settings: ATCC 11778, 18 h; how it was run: as §4
# [22] = tested on: Bacillus spizizenii; test: Antibacterial activity against Bacillus subtilis ATCC 6633 after 18 hrs by serial microdilution broth assay; format: functional; settings: ATCC 6633, 18 h; how it was run: as §4
# [23] = tested on: Pseudomonas aeruginosa; test: Antibacterial activity against Pseudomonas aeruginosa ATCC 9027 after 18 hrs by serial microdilution broth assay; format: functional; settings: ATCC 9027, 18 h; how it was run: as §5
# [24] = tested on: Pseudomonas aeruginosa; test: Antibacterial activity against Pseudomonas aeruginosa ATCC 27853 after 18 hrs by serial microdilution broth assay; format: functional; settings: ATCC 27853, 18 h; how it was run: as §4
# [25] = tested on: Pseudomonas aeruginosa; test: Antibacterial activity against multi-drug resistant Pseudomonas aeruginosa MFBF after 18 hrs by serial microdilution broth assay; format: functional; how it was run: as §5
# [26] = tested on: Escherichia coli; test: Antibacterial activity against Escherichia coli ATCC 10535 after 18 hrs by serial microdilution broth assay; format: functional; settings: ATCC 10535, 18 h; how it was run: as §4
# [27] = tested on: Candida albicans; test: Antifungal activity against Candida albicans ATCC 90028 after 18 hrs by serial microdilution broth assay; format: functional; settings: ATCC 90028, 18 h
# How it was run: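 Yeast microdilution in RPMI 1640 with glutamine plus 2% glucose, 1000 to 0.78125 µg/ml from 10 mg/ml DMSO stocks. Growth read with XTT (10 mg/ml) mixed 7:1 with menadione (1 mg/ml in acetone), absorbance at 540 nm. MIC taken as lowest concentration giving 50% growth inhibition versus untreated cells; tests in duplicate.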
# [28] = Hemolytic activity against human RBC at 100 ug/ml after 1 hr relative to control; format: ADME, cell-based, Erythrocyte; settings: red blood cells (RBC), read-out: Activity
# [29] = Cytotoxicity against HEK cells assessed as reduction in cell viability at 12.5 to 200 ug/ml after 24 hrs by MTT assay; format: toxicity, cell-based; settings: human, hek293, 24 h
# How it was run: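 HEK 293 cells, 5 × 10^3 per well, treated next day for 24 h with compound (range within 200 to 1.5625 µg/ml). MTT 0.5 mg/ml in DMEM/10% FBS, 4 h at 37 °C, 5% CO2; formazan in DMSO, A570. Viability as percent of untreated control; triplicates, three independent experiments.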
# [30] = Inhibition of soybean LOX assessed as reduction in conversion of sodium linoleate to 13-hydroperoxylinoleic acid; parameters: species or system Glycine max; how it was run: as §3
inhibition [12] [%],SMILES,IC50 [1] [µM],IC50 [2] [µM],IC50 [3] [µM],IC50 [4] [µM],IC50 [5] [µM],IC50 [6] [µM],IC50 [7] [µM],IC50 [8] [µM],Activity [9] [%],Activity [10] [%],inhibition [11] [%],MIC50 [13] [µg/mL],MIC50 [14] [µg/mL],MIC50 [15] [µg/mL],MIC50 [16] [µg/mL],MIC50 [17] [µg/mL],MIC50 [18] [µg/mL],MIC50 [19] [µg/mL],MIC50 [20] [µg/mL],other results
–,CN(C)[C@@H]1C(O)=C(C(N)=O)C(=O)[C@@]2(O)C(O)=C3C(=O)c4c(O)cccc4[C@@](C)(O)[C@H]3C[C@@H]12 [TETRACYCLINE],–,–,–,–,–,–,–,–,–,–,–,0.15,0.312,0.156,0.312,0.312,0.312,> 128,0.156,MIC50 [21]: 0.312 µg/mL; MIC50 [22]: 0.312 µg/mL; MIC50 [23]: 3 µg/mL; MIC50 [24]: 3 µg/mL; MIC50 [25]: > 128 µg/mL; MIC50 [26]: 2.5 µg/mL
55.8,COc1cc(NC(C)CCCNC(=O)NNC(=O)Nc2ccc(C(F)(F)F)cc2)c2ncccc2c1 (stereo not drawn),18,24,18,15,19,12,12,0.1,99,96.1,75.3,–,–,–,–,–,–,–,–,IC50 [30]: 85 µM
–,COc1cc(NC(C)CCCN)c2ncccc2c1 (stereo not drawn) [PRIMAQUINE],–,–,–,–,–,–,–,–,–,–,–,70,70,70,60,70,> 100,> 100,70,MIC50 [21]: 70 µg/mL; MIC50 [22]: 80 µg/mL; MIC50 [23]: 70 µg/mL; MIC50 [24]: 65 µg/mL; MIC50 [25]: 70 µg/mL; MIC50 [26]: 65 µg/mL; MIC50 [27]: 350 µg/mL
49.9,COc1cc(NC(C)CCCNC(=O)Nc2ccc(O)cc2)c2ncccc2c1 (stereo not drawn),21,21,23,70,57,34,30,5.2,95.5,94.5,54,–,–,–,–,–,–,–,–,–

SMILES,inhibition [12] [%],IC50 [1] [µM],IC50 [2] [µM],IC50 [3] [µM],IC50 [4] [µM],IC50 [5] [µM],IC50 [6] [µM],IC50 [7] [µM],IC50 [8] [µM],Activity [9] [%],Activity [10] [%],inhibition [11] [%],MIC50 [13] [µg/mL],MIC50 [14] [µg/mL],MIC50 [15] [µg/mL],MIC50 [16] [µg/mL],MIC50 [17] [µg/mL],MIC50 [18] [µg/mL],MIC50 [19] [µg/mL],MIC50 [20] [µg/mL],other results
COc1cc(NC(C)CCCNC(=O)Nc2ccc(C(F)(F)F)cc2)c2ncccc2c1 (stereo not drawn),22.4,7.4,20,14,8.3,8.4,24,22,1.9,38.9,36.4,67,25,35,50,> 100,> 100,> 100,> 100,> 100,"MIC50 [21]: > 100 µg/mL; MIC50 [22]: > 100 µg/mL; MIC50 [23]: 100 µg/mL; MIC50 [24]: 25 µg/mL; MIC50 [25]: 150 µg/mL; MIC50 [26]: > 100 µg/mL; MIC50 [27]: > 100 µg/mL; hemolysis at 1 h, 100 ug/ml [28]: 7.85%; Activity [29]: Non-Toxic"
